{"source": "ChEMBL document CHEMBL2021808", "about": "“Chemical synthesis and biological evaluation of triazole derivatives as inhibitors of InhA and antituberculosis agents” (Eur J Med Chem, 2012)", "note": "Active and inactive are the calls of the source. The rule behind the calls is not given here.", "data": [{"biological_target": "T1, Enoyl-[acyl-carrier-protein] reductase [NADH] (Mycobacterium tuberculosis) (UniProt P9WGR1)", "T1 sequence (whole entry)": "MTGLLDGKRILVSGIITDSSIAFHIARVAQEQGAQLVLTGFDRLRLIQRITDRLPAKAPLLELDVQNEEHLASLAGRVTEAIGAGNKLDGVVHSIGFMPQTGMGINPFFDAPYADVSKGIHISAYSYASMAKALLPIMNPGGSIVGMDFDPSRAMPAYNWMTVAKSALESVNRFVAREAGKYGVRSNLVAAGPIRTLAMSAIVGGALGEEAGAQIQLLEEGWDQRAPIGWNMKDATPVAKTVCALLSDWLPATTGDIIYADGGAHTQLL", "assay": "Inhibition of Mycobacterium tuberculosis recombinant InhA expressed in Escherichia coli using trans-2-dodecenoyl-coenzyme-A as substrate at 50 uM", "procedure,_shortened": "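Recombinant InhA was expressed in E. coli and purified. Reactions with DD-CoA substrate, NADH and inhibitor were run in 30 mM PIPES, 150 mM NaCl, pH 6.8, and started by adding InhA (100 nM final). Percent inhibition was calculated from initial velocity against a no-inhibitor control. Run in triplicate.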", "values": [{"compound": "CCCCCCCCCCCCc1cn(Cc2ccccc2)nn1", "inhibition": "52%"}, {"compound": "CCCCCCCCc1cn(CCc2ccccc2C)nn1", "inhibition": "37%"}, {"compound": "CCCCCCCCCCc1cn(Cc2ccccc2)nn1", "inhibition": "44%"}, {"compound": "CCCCCCCCc1cn(Cc2ccccc2)nn1", "inhibition": "34%"}, {"compound": "CCCCCCCCCCc1cn(Cc2cccc(Cl)c2)nn1", "inhibition": "42%"}, {"compound": "CCCCCCCCCCc1cn(Cc2cccc(OC)c2)nn1", "inhibition": "20%"}, {"compound": "CCCCCCCCCCCCn1cc(COc2ccccc2)nn1", "inhibition": "54%"}, {"compound": "CCCCCCCCCCCCc1cn(CCc2ccc(OC)c(OC)c2)nn1", "inhibition": "inactive"}, {"compound": "CCCCCCc1cn(Cc2cc(C)cc(C)c2)nn1", "inhibition": "19%"}, {"compound": "CCCCCCCCCCCCn1cc(Cc2ccccc2)nn1", "inhibition": "58%"}, {"compound": "CCCCCCCCCCCCn1nncc1CCc1ccccc1", "inhibition": "9%"}, {"compound": "CCCCCCc1cn(Cc2ccccc2)nn1", "inhibition": "21%"}, {"compound": "CCCCCCCCn1cc(-c2cccc(O)c2)nn1", "inhibition": "inactive"}, {"compound": "CCCCCCc1cn(CCc2ccccc2)nn1", "inhibition": "10%"}, {"compound": "CCCCCCCCn1cc(Cc2ccccc2)nn1", "inhibition": "73%"}, {"compound": "CCCCCCCCn1cc(-c2cccc(C)c2)nn1", "inhibition": "33%"}, {"compound": "CCCCCCCCCCCCc1cn(Cc2cccc(OC)c2)nn1", "inhibition": "46%"}, {"compound": "CCCCCCCCCCCCn1cc(COc2ccc(Cl)cc2OC)nn1", "inhibition": "35%"}, {"compound": "CCCCCCCCCn1cc(Cc2ccccc2)nn1", "inhibition": "75%"}, {"compound": "CCCCCCCCCCCCc1cn(CCc2ccccc2)nn1", "inhibition": "67%"}, {"compound": "CCCCCCCCCCc1cn(CCc2ccc(OC)c(OC)c2)nn1", "inhibition": "21%"}, {"compound": "CCCCCCCCCCCCn1cc(COc2ccc(Cl)cc2Cl)nn1", "inhibition": "< 5%"}, {"compound": "CCCCCCCCCCc1cn(CCc2ccccc2OC)nn1", "inhibition": "48%"}, {"compound": "CCCCCCCCCCc1cn(Cc2cc(OC)cc(OC)c2)nn1", "inhibition": "24%"}, {"compound": "CCCCCCCCCCc1cnnn1CCc1ccccc1", "inhibition": "33%"}, {"compound": "CCCCCCc1cn(Cc2cccc(Cl)c2)nn1", "inhibition": "inactive"}, {"compound": "CCCCCCCCCCCCc1cn(CCc2ccccc2OC)nn1", "inhibition": "61%"}, {"compound": "CCCCCCc1cn(Cc2cccc(OC)c2)nn1", "inhibition": "inactive"}, {"compound": "CCCCCCCCCCc1cn(CCc2ccccc2)nn1", "inhibition": "43%"}, {"compound": "CCCCCCCCCCc1cn(CCc2ccccc2C)nn1", "inhibition": "58%"}]}, {"test_system": "Mycobacterium tuberculosis", "assay": "Antimycobacterial activity against Mycobacterium tuberculosis H37Rv by two-fold serial dilution method", "format": "functional", "procedure,_shortened": "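A single colony was grown in complete Middlebrook 7H9 at 37 °C to exponential phase (about 10⁸ CFU/mL, OD600 0.8–1.0). Cultures were diluted to about 10⁷ CFU/mL and streaked onto plates with two-fold dilutions of compound. MIC is the minimal inhibitory concentration.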", "units": {"MIC": "µg/mL"}, "values": [{"compound": "CCCCCCCCCCCCc1cn(Cc2ccccc2)nn1", "MIC": "> 4"}, {"compound": "CCCCCCCCc1cn(CCc2ccccc2C)nn1", "MIC": 2}, {"compound": "CCCCCCCCCCc1cn(Cc2ccccc2)nn1", "MIC": "> 4"}, {"compound": "CCCCCCCCc1cn(Cc2ccccc2)nn1", "MIC": "> 4"}, {"compound": "CCCCCCCCCCc1cn(Cc2cccc(Cl)c2)nn1", "MIC": 4}, {"compound": "CCCCCCCCCCc1cn(Cc2cccc(OC)c2)nn1", "MIC": "> 4"}, {"compound": "CCCCCCCCCCCCn1cc(COc2ccccc2)nn1", "MIC": 2}, {"compound": "CCCCCCCCCCCCc1cn(CCc2ccc(OC)c(OC)c2)nn1", "MIC": 0.25}, {"compound": "CCCCCCCCCCCCn1cc(Cc2ccccc2)nn1", "MIC": 25}, {"compound": "CCCCCCCCCCCCn1nncc1CCc1ccccc1", "MIC": "> 4"}, {"compound": "CCCCCCc1cn(Cc2ccccc2)nn1", "MIC": 25}, {"compound": "CCCCCCc1cn(CCc2ccccc2)nn1", "MIC": 10}, {"compound": "CCCCCCCCn1cc(Cc2ccccc2)nn1", "MIC": 25}, {"compound": "CCCCCCCCn1cc(-c2cccc(C)c2)nn1", "MIC": "> 4"}, {"compound": "CCCCCCCCCCCCc1cn(Cc2cccc(OC)c2)nn1", "MIC": 4}, {"compound": "CCCCCCCCCCCCn1cc(COc2ccc(Cl)cc2OC)nn1", "MIC": "> 4"}, {"compound": "CCCCCCCCCn1cc(Cc2ccccc2)nn1", "MIC": 25}, {"compound": "CCCCCCCCCCCCc1cn(CCc2ccccc2)nn1", "MIC": 4}, {"compound": "CCCCCCCCCCc1cn(CCc2ccc(OC)c(OC)c2)nn1", "MIC": 2}, {"compound": "CCCCCCCCCCCCn1cc(COc2ccc(Cl)cc2Cl)nn1", "MIC": 4}, {"compound": "CCCCCCCCCCc1cn(CCc2ccccc2OC)nn1", "MIC": 2}, {"compound": "CCCCCCCCCCc1cn(Cc2cc(OC)cc(OC)c2)nn1", "MIC": "> 4"}, {"compound": "CCCCCCCCCCc1cnnn1CCc1ccccc1", "MIC": "> 4"}, {"compound": "CCCCCCc1cn(Cc2cccc(Cl)c2)nn1", "MIC": 4}, {"compound": "CCCCCCCCCCCCc1cn(CCc2ccccc2OC)nn1", "MIC": 2}, {"compound": "CCCCCCc1cn(Cc2cccc(OC)c2)nn1", "MIC": "> 4"}, {"compound": "CCCCCCCCCCCCn1cc(CCc2ccccc2)nn1", "MIC": 0.5}, {"compound": "CCCCCCCCCCc1cn(CCc2ccccc2)nn1", "MIC": 4}, {"compound": "CCCCCCCCCCc1cn(CCc2ccccc2C)nn1", "MIC": 2}]}]}
